From ChEMBL document CHEMBL3259808, “Optimization of antitrypanosomatid agents: identification of nonmutagenic drug candidates with in vivo activity” (J Med Chem, 2014)

What was measured:
Trypanosoma cruzi [1] = test: Antitrypanosomal activity against Trypanosoma cruzi Tulahuen 2 epimastigotes assessed as growth inhibition after 5 days; type: functional, organism-based
Method in brief: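 Epimastigotes were grown axenically at 28 °C in BHI-tryptose with 5% FBS and seeded from a 5–7 day culture at 1 × 10⁶ cells/mL. Drug from a DMSO stock was added (final DMSO ≤0.4%; the control contained 0.4% DMSO). Duplicates were run. A600 was read at day 5, and % inhibition was calculated relative to day-0 and control readings. IC50 = concentration that halves the absorbance ratio.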

Trypanosoma cruzi [2] = test: Antitrypanosomal activity against Trypanosoma cruzi Sylvio X-10 amastigotes infected in African green monkey Vero cells assessed as eradication of amastigotes after 5 days by Giemsa staining-based assay; type: functional, organism-based; details: Sylvio X-10, Vero, 120 h
Method in brief: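 VERO cells in RPMI 1640 with 10% hiFCS were allowed to adhere for 24 h at 37 °C in 5% CO₂, then infected with tissue-derived trypomastigotes at 10:1. Free parasites were washed off after 24 h, and cultures were treated at five compound doses (text gives 72 h / 5 days). Cultures were methanol-fixed and Giemsa-stained, and infected cells were counted among 300. Quadruplicates were run in three independent experiments. IC50/IC90 were obtained by sigmoidal regression.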

Trypanosoma cruzi [3] = test: Antitrypanosomal activity against Trypanosoma cruzi Sylvio X-10 amastigotes infected in African green monkey Vero cells assessed as eradication of amastigotes after 72 hrs by Giemsa staining-based assay; details: Sylvio X-10, Vero
Salmonella typhimurium [4] = test: Mutagenic activity in Salmonella typhimurium TA98 at 5 to 400 ug/plate by Ames test; type: toxicity, organism-based; details: salmonella enterica subsp. enterica serovar typhimurium
Method in brief: (§1)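 Ames plate-incorporation assay with S. typhimurium TA98 in Vogel-Bonner E minimal glucose agar. Toxicity toward the bacteria was checked first. DMSO solutions were run in triplicate at five consecutive third-dilutions, starting at the highest non-toxic dose. Positive controls were 4-nitro-o-phenylenediamine (20.0 μg/plate) and 2-aminofluorene (10.0 μg/plate); DMSO was the negative control. Revertants were counted manually. A compound was called mutagenic when revertants were at least twice the negative control at two or more consecutive doses.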

Salmonella typhimurium [5] = test: Mutagenic activity in Salmonella typhimurium TA98 at 5 to 400 ug/plate by Ames test in presence of mouse liver S9 fraction; type: toxicity, organism-based; details: salmonella enterica subsp. enterica serovar typhimurium; method in brief: as §1
[6] = Selectivity index, ratio of IC50 for African green monkey Vero cells to IC50 for Trypanosoma cruzi Sylvio X-10 amastigotes; type: toxicity, cell-based; details: read-out: Ratio IC50
Method in brief: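 VERO cytotoxicity: cells exposed 48 h at 37 °C, 5% CO2 to serial dilutions from a maximum of 2000 μM (DMSO stocks; DMSO <0.1% control); growth inhibition read by MTT at 570 nm. Amastigote IC50: Sylvio X-10-infected VERO cells, five doses, infected cells counted among 300 (Giemsa), quadruplicate, three experiments, sigmoidal fit. SI = IC50 VERO / IC50 amastigote.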

[7] = Selectivity index, ratio of IC50 for human RBC to IC50 for Trypanosoma cruzi Sylvio X-10 amastigotes
Method in brief: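 Hemolysis: washed human erythrocytes (2% w/v in PBS) incubated 24 h at 37 °C with compound at final 50, 100 and 200 μM. Ten replicates per concentration. Hemoglobin release read at 405 nm against water lysis as 100%; amphotericin B 1.5 μM was the positive control. SI = IC50 red cells / parasite IC50 (Sylvio X-10 amastigotes or Tulahuen 2 epimastigotes).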

[8] = Stability of the compound in aqueous solution assessed as compound remaining at 1 mM at pH 6 after 1 hr by TLC analysis; type: physicochemical; details: buffer, pH 6, 1 h, 1000 µM
Method in brief: (§2)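 DMSO stocks diluted to final 1 mM in KCl·HCl pH 1.0, citrate pH 6.0, Tris·HCl pH 7.4 or borax·HCl pH 9.0 buffer. Incubated 1 h at 37 °C, then ethyl acetate extracts checked by TLC for decomposition products.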

[9] = Stability of the compound in aqueous solution assessed as compound remaining at 1 mM at pH 7.4 after 1 hr by TLC analysis; type: physicochemical; details: buffer, pH 7.4, 1 h, 1000 µM; method in brief: as §2
[10] = Stability of the compound in aqueous solution assessed as compound remaining at 1 mM at pH 9 after 1 hr by TLC analysis; type: physicochemical; details: buffer, pH 9, 1 h, 1000 µM; method in brief: as §2
[11] = Trypanosoma cruzi, Tulahuen 2, 120 h

| SMILES | IC50 (Trypanosoma cruzi [1]; [11]) | other results |
| --- | --- | --- |
| C=CCN1C(=O)CS/C1=N\N=C\c1ccc([N+](=O)[O-])s1 | > 25 µM | IC50 (Trypanosoma cruzi [2]): > 25 µM; IC90 (Trypanosoma cruzi [3]): > 25 µM |
| O=C1CS\C(=N/N=C\C=C\C=C\c2cccs2)N1c1ccccc1 | > 25 µM | – |
| C=CCn1c(-c2ccc(Cl)cc2)cs/c1=N/N=C/c1ccc([N+](=O)[O-])s1 | 14 µM | IC50 (Trypanosoma cruzi [2]): > 25 µM; IC90 (Trypanosoma cruzi [3]): > 25 µM |
| C=CCNC(=S)N/N=C/c1cncc(Br)c1 | > 25 µM | – |
| Br.C=CCn1c(-c2ccc([N+](=O)[O-])cc2)cs\c1=N/N=C/C=C/c1ccco1 | > 25 µM | Activity (Salmonella typhimurium [4]): Toxic; Activity (Salmonella typhimurium [5]): Toxic |
| O=[N+]([O-])c1ccc(/C=N/N=c2\scc(-c3ccccc3)n2-c2ccccc2)s1 | > 25 µM | – |
| C=CCN1C(=O)CS/C1=N/N=C\c1ccc(Cl)cc1 | > 25 µM | – |
| C=CCNC(=S)N/N=C/C=C/c1ccccc1 | 6.6 µM | – |
| C=CCNC(=S)N/N=C/c1ccc2ccccc2c1 | 5.4 µM | – |
| C(=N\N=c1/scc(-c2ccccc2)n1-c1ccccc1)/c1ccccc1 | > 25 µM | – |
| O=[N+]([O-])c1ccc(/C=N/NC(=S)Nc2ccccc2)s1 | 4 µM | IC50 (Trypanosoma cruzi [2]): 4.1 µM; selectivity ratio [6]: 20 |
| C=CCn1c(-c2ccccc2)cs\c1=N/N=C/C=C/c1ccccc1 | > 25 µM | – |
| N/C(S)=N/N=C/c1ccc([N+](=O)[O-])s1 | 25 µM | – |
| S=C(N/N=C/C=C/c1ccco1)Nc1ccccc1 | 11 µM | – |
| C=CCNC(=S)N/N=C/c1ccc(Cl)cc1 | 11 µM | – |
| S=C(N/N=C/c1ccccc1)Nc1ccccc1 | 19 µM | – |
| C=CCn1c(-c2ccc(Cl)cc2)cs/c1=N\N=C\c1ccc2c(c1)[n+]([O-])c(C)c(C)[n+]2[O-] | 15 µM | – |
| Cc1cs/c(=N/N=C/C=C/c2ccco2)n1-c1ccccc1 | 25 µM | – |
| O=C1CS\C(=N/N=C/C=C/c2ccco2)N1c1ccccc1 | > 25 µM | – |
| O=C1CS/C(=N\N=C\c2ccc([N+](=O)[O-])s2)N1c1ccccc1 (stereo in doubt; 10) | 13 µM | IC50 (Trypanosoma cruzi [2]): > 25 µM; IC90 (Trypanosoma cruzi [3]): > 25 µM |
| C=CCNC(=S)N/N=C/c1cc2ccccc2o1 | > 25 µM | – |
| C=CCNC(=S)N/N=C/c1ccc2c(c1)OCO2 | > 25 µM | – |
| C[C@@H]1[C@H](O)[C@@H](C)/C=C/C=C/C=C/C=C/C=C/C=C/C=C/[C@H](O[C@@H]2O[C@H](C)[C@@H](O)[C@H](N)[C@@H]2O)C[C@@H]2O[C@](O)(C[C@@H](O)C[C@@H](O)[C@H](O)CC[C@@H](O)C[C@@H](O)CC(=O)O[C@H]1C)C[C@H](O)[C@H]2C(=O)O [AMPHOTERICIN B] | – | IC50 (Trypanosoma cruzi [2]): 1.1 µM; Ratio IC50 [7]: 10 |
| C=CCn1c(-c2ccc(Cl)cc2)cs/c1=N\N=C\c1ccc(Cl)cc1 | > 25 µM | – |
| C(=C\c1ccco1)/C=N/N=c1/scc(-c2ccccc2)n1-c1ccccc1 | 5 µM | – |
| C=CCn1c(-c2ccc(Cl)cc2)cs\c1=N/N=C/C=C/c1ccc([N+](=O)[O-])s1 | 10 µM | IC50 (Trypanosoma cruzi [2]): 16.9 µM; IC90 (Trypanosoma cruzi [3]): 25.4 µM |
| O=C1CS/C(=N\N=C\c2ccc([N+](=O)[O-])s2)N1 | > 25 µM | – |
| O=C1CS/C(=N\N=C\c2ccc([N+](=O)[O-])s2)N1c1ccccc1 (stereo in doubt; 13) | – | IC50 (Trypanosoma cruzi [1]): > 25 µM |
| C=CCNC(=S)N/N=C/c1ccc(O)cc1 | > 25 µM | – |
| S=C(N/N=C/C=C/C=C/c1cccs1)Nc1ccccc1 | 1.7 µM | IC50 (Trypanosoma cruzi [2]): > 25 µM; IC90 (Trypanosoma cruzi [3]): > 25 µM |

More lines, main results first:

| IC50 (Trypanosoma cruzi [1]; [11]) | SMILES | other results |
| --- | --- | --- |
| > 25 µM | C=CCN1C(=O)CS/C1=N\N=C\c1cccs1 | – |
| > 25 µM | C=CCn1c(-c2ccc(Br)cc2)cs\c1=N/N=C/C=C/c1cccs1 | – |
| > 25 µM | C=CCN1C(=O)CS\C1=N/N=C/C=C/c1ccco1 | – |
| > 25 µM | C=CCn1c(C)cs/c1=N\N=C\c1ccco1 | – |
| > 25 µM | C=CCn1c(-c2ccc(Cl)cc2)cs\c1=N/N=C/C=C/c1cccs1 | – |
| > 25 µM | C=CCn1c(-c2ccc([N+](=O)[O-])cc2)cs\c1=N/N=C/C=C/c1cccs1 | – |
| > 25 µM | C=CCN(C(C)=O)C1=NN(C(C)=O)C(/C=C/c2ccco2)S1 (configuration not stated) | – |
| 17 µM | C=CCNC(=S)N/N=C/c1ccnc2ccccc12 | – |
| > 25 µM | Cc1cs/c(=N\N=C\c2cccs2)n1-c1ccccc1 | – |
| 6 µM | C=CCn1c(-c2ccccc2)cs/c1=N\N=C\c1ccc([N+](=O)[O-])s1 | IC50 (Trypanosoma cruzi [2]): 25 µM; selectivity ratio [6]: 5 |
| > 25 µM | C=CCn1c(-c2ccc(Cl)cc2)cs/c1=N/N=C/c1cccs1 | IC50 (Trypanosoma cruzi [2]): 8 µM |
| > 25 µM | CC(=O)N(C1=NN(C(C)=O)C(c2cccs2)S1)c1ccccc1 (configuration not stated) | – |
| 20 µM | C=CCn1c(-c2ccccc2)cs/c1=N/N=C/c1ccc([N+](=O)[O-])s1 | – |
| > 25 µM | C=CCn1c(-c2ccccc2)cs/c1=N/N=C/c1cccs1 | – |
| > 25 µM | C=CCNC(=S)N/N=C/c1ccsc1 | – |
| > 25 µM | C=CCN(C(C)=O)C1=NNC(c2cccs2)S1 (configuration not stated) | – |
| 10 µM | C=CCNC(=S)N/N=C/c1ccc(SC)cc1 | – |
| > 25 µM | C=CCN1C(=O)CS\C1=N/N=C\C=C\C=C\c1cccs1 | – |
| > 25 µM | C=CCN(C(C)=O)C1=NNC(c2ccc([N+](=O)[O-])s2)S1 (configuration not stated) | – |
| > 25 µM | C=CCn1c(C)cs/c1=N\N=C\c1ccc(S(=O)(=O)O)o1 | – |
| > 25 µM | C=CCn1c(-c2ccc(OC)cc2)cs\c1=N/N=C/C=C/c1cccs1 | – |
| > 25 µM | C=CCn1c(-c2ccc3ccccc3c2)cs\c1=N/N=C/C=C/c1cccs1 | – |
| 8 µM | C=CCn1c(-c2ccc(OC)cc2)cs/c1=N/N=C/c1ccc([N+](=O)[O-])s1 | IC50 (Trypanosoma cruzi [2]): > 25 µM; IC90 (Trypanosoma cruzi [3]): > 25 µM |
| > 25 µM | C=CCn1c(-c2ccccc2)cs/c1=N\N=C\c1ccco1 | – |
| > 25 µM | C=CCn1c(C)cs\c1=N/N=C/C=C/c1ccccc1 | – |
| > 25 µM | C=CCNC(=S)N/N=C/C=C/c1cccs1 | Activity (Salmonella typhimurium [4]): Non-toxic; Activity (Salmonella typhimurium [5]): Non-toxic |
| > 25 µM | C=CCn1c(-c2ccccc2)cs/c1=N\N=C\c1ccc(S(=O)(=O)O)o1 | – |
| 14.6 µM | C=CCn1c(-c2ccc(Cl)cc2)cs/c1=N\N=C\c1ccsc1 | – |
| > 25 µM | C=CCn1c(-c2ccccc2)cs\c1=N/N=C/C=C/c1cccs1 | – |
| > 25 µM | C=CCn1c(C)cs/c1=N\N=C\c1cccs1 | IC50 (Trypanosoma cruzi [2]): > 25 µM; Stability [8]: Unstable; Stability [9]: Unstable; Stability [10]: Unstable; IC90 (Trypanosoma cruzi [3]): > 25 µM |
